Results on 37 sequences are retold here after the array DNA melting data of Ke et al. (doi:10.1101/2024.01.08.574731).

Series [1] can be described thus: melting temperature; fluorescence melt of hairpins on a sequencing array, two-state fit, raised by 9.35 °C to match UV melts. The settings on record: sodium 0.088 M. The gist of the method:
(§1)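 With Cy3 and quencher oligos annealed, library hairpins on a sequenced MiSeq flow cell were imaged for Cy3 fluorescence in 50 mM Na-HEPES pH 8.0, 25 mM NaCl, in 2.5 °C steps up to 60 °C. Melting temperature and folding enthalpy were derived from bootstrapped two-state fits of signals normalised to pre-quench Cy3 and to control constructs. Four replicates were combined by inverse variance, with fitted temperatures raised by 9.35 °C to match UV melts.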

Series [2] is described as follows: folding enthalpy; higher = less favourable; fluorescence melt of hairpins on a sequencing array, two-state fit. The conditions noted are these: sodium 0.088 M. The procedure, abridged:
as §1

GTATGGGGAAACCCGTAC (((.(((....))).))): in series [1], the Tm is 49.1 °C. In series [2], the folding enthalpy is -34.5 kcal/mol.
The like results for GTATGGTCGAAAGACTAC (((..(((....)))))) were, in that order, 27.9 °C and -15.5 kcal/mol.
As for GTATGTCCGAAAGGATAC (((..(((....)))))), in series [1], the Tm was 26.8 °C. In addition, in series [2], the folding enthalpy is -16.3 kcal/mol.
The like results for GTATGTCGAAAGACCTAC (((.(((....))).))) were, in that order, 39.6 °C and -19.2 kcal/mol.
The corresponding values for GTATGTGAAAACATAC ((((((....)))))) are 50.4 °C and -36.2 kcal/mol.
For GTATGTGGAAACACATAC (((((((....))))))), the Tm in series [1] is 56 °C. In series [2], the folding enthalpy is -42.4 kcal/mol.
The like results for GTATTAGGAAACTAGTAC (((.(((....))).))) were, in that order, 29 °C and -16.2 kcal/mol.
The like results for GTATTCGAAAGAACTAC ((((((....))).))) were, in that order, 22.4 °C and -9.16 kcal/mol.
The like results for GTATTCGAAAGAATCTAC ((((((....)))..))) were, in that order, 33.3 °C and -10.7 kcal/mol.
Consider GTATTCGGAAACGAATAC (((((((....))))))), for which the Tm in series [1] was 56.8 °C. In addition, in series [2], the folding enthalpy is -48.2 kcal/mol.
The like results for GTATTCTCGAAAGAGTAC (((..(((....)))))) were, in that order, 22.9 °C and -7.69 kcal/mol.
The corresponding values for GTATTGCCGAAAGGCTAC (((..(((....)))))) are 50 °C and -3.24 kcal/mol.
The like results for GTATTGCGAAAGCACTAC (((.(((....))).))) were, in that order, 39.4 °C and -21.5 kcal/mol.
As for GTATTGGCGAAAGCCTAC (((..(((....)))))), in series [1], the Tm was 41.5 °C. Also, the folding enthalpy in series [2] was -3.67 kcal/mol.
Turning to GTATTGTCGAAAGACTAC (((..(((....)))))), the Tm in series [1] was found to be 28.5 °C. Besides, the folding enthalpy in series [2] is -11.4 kcal/mol.
As for GTCAAAGCGAAAGCTGAC (((..(((....)))))), the Tm in series [1] was 48.1 °C. Besides, in series [2], the folding enthalpy was -21.2 kcal/mol.
The like results for GTCAAAGGAAACTTTGGC (.(((((....))))).) were, in that order, 44.5 °C and -29.9 kcal/mol.
Turning to GTCAACCGAAAGGTGAC (((.(((....)))))), the Tm in series [1] is 55.7 °C. The folding enthalpy in series [2] was -24.4 kcal/mol.
The like results for GTCAACGAAAGTTAAGAC ((((((....)))..))) were, in that order, 31.3 °C and -19.2 kcal/mol.
The corresponding values for GTCAACGAAAGTTCCGAC ((((((....)))..))) are 20.9 °C and -9.76 kcal/mol.
The corresponding values for GTCAACGAAAGTTCGAC ((((((....))).))) are 38.4 °C and -25.7 kcal/mol.
Take GTCAACGGAAACGCTGAC ((((.((....)).)))): the Tm in series [1] worked out at 46.4 °C. Also, the folding enthalpy in series [2] is -35.8 kcal/mol.
The corresponding values for GTCAAGACGAAAGTCGAC (((..(((....)))))) are 43.9 °C and -13.7 kcal/mol.
The like results for GTCAAGCGAAAGCTGGAC (((.(((....))).))) were, in that order, 62.4 °C and -29.4 kcal/mol.
The corresponding values for GTCAATCGAAAGATGGAC (((.(((....))).))) are 49.2 °C and -25.5 kcal/mol.
With GTCAATGAAAATTGAC ((((((....)))))), the Tm in series [1] amounted to 50.8 °C. The folding enthalpy in series [2] was -31.7 kcal/mol.
The like results for GTCACACCGAAAGGTGAC (((..(((....)))))) were, in that order, 41.1 °C and -10.9 kcal/mol.
The corresponding values for GTCACACGAAAGTGCGAC (((.(((....))).))) are 55.6 °C and -35.4 kcal/mol.
For the sequence GTCACAGAAATGTGAC ((((((....)))))), the Tm in series [1] came to 56.8 °C. For the same sequence, in series [2], the folding enthalpy is -35.2 kcal/mol.
The corresponding values for GTCACAGGAAACCGTGAC (((((.(....).))))) are 49.1 °C and -30.3 kcal/mol.
The corresponding values for GTCACAGGAAACTATGAC ((((.((....)).)))) are 32 °C and -20.1 kcal/mol.
In the case of GTCACAGGAAACTGTGGC (.(((((....))))).), the Tm in series [1] was determined as 52.5 °C. The folding enthalpy in series [2] is -32.8 kcal/mol.
The corresponding values for GTCACCGAAAGGTTGGAC ((((((....)))..))) are 31.1 °C and -14.8 kcal/mol.
The corresponding values for GTCACCGCGAAAGCGGAC (((..(((....)))))) are 26.5 °C and -5.92 kcal/mol.
The like results for GTCACCGGAAACGACGAC (((..((....))..))) were, in that order, 31.1 °C and -24.7 kcal/mol.
Consider GTCACCGGAAACGATGAC ((((.((....)).)))), for which the Tm in series [1] stood at 45.9 °C. The folding enthalpy in series [2] was -33.5 kcal/mol.
The like results for GTCACCGGAAACGGCGAC (((.(((....))).))) were, in that order, 54.5 °C and -40.6 kcal/mol.
